PP1 counter – PP1-alpha phosphatase inhibitors, primary screen, counter-screen for PP5 inhibitor project, biochemical, fluorescence, OMFP substrate, single point; Serine/threonine-protein phosphatase PP1-alpha catalytic subunit (Homo sapiens), P62136; purified PP1alpha; inhibition, % at 6.7 µM; 0.9% of 320,000 active;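 active means inhibition above the mean inhibition of all tested compounds plus 3 SD, computed separately for each screening campaign, cut at about 15% in these data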
core dimer inh – inhibitors of HCV core protein dimerization, primary screen, biochemical, TR-FRET, high-throughput; inhibition, % at 5 µM; TR-FRET GST/Flag-core106 dimerization, 1536-well; 0.33% of 300,000 active;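 active means inhibition above the mean of all tested compounds plus 3 SD, set per screening campaign, cut at about 45% in these data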
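Test system: GST/Flag-tagged HCV core106 proteins; Medium: KF-containing HEPES buffer, pH 7.45, DTT, CHAPS, BSA; Times: compound-protein-antibody incubation 4 h at 22.5 °C; Detection: TR-FRET 671 and 617 nm emission; Benchmarks: wells lacking GST-core106 and wells with excess unlabelled core106.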
EBNA-1 inh – EBNA-1 DNA-binding inhibitors, primary screen, biochemical, fluorescence polarization; inhibition, % at 14.8 µM; 0.34% of 300,000 active; AID 1950, 2009; in the data active means inhibition above about 28%
ZTA DNA inh – blocks Epstein-Barr virus ZTA, an EBNA-1 counter-screen. inhibition, % at 11 µM. ZTA-DNA binding, fluorescence polarization. AID 2234. 0.15% of 320,000 active. P03206; in the data active means inhibition above about 33%
PP5 primary – PP5 phosphatase inhibitors, primary screen, biochemical, fluorescence | 0.18% of 320,000 active | purified PP5c, OMFP substrate fluorescence | inhibition, % at 6.7 µM | Serine/threonine-protein phosphatase 5 (Homo sapiens), P53041 | AID 1987, 2009;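 active means inhibition above the campaign's mean inhibition across all tested compounds plus 3 SD, cut at about 9.5% in these data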;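 further: 0% = DMSO only and 100% = 100 µM cantharidin control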
Target sequence (P53041 whole entry, looked up): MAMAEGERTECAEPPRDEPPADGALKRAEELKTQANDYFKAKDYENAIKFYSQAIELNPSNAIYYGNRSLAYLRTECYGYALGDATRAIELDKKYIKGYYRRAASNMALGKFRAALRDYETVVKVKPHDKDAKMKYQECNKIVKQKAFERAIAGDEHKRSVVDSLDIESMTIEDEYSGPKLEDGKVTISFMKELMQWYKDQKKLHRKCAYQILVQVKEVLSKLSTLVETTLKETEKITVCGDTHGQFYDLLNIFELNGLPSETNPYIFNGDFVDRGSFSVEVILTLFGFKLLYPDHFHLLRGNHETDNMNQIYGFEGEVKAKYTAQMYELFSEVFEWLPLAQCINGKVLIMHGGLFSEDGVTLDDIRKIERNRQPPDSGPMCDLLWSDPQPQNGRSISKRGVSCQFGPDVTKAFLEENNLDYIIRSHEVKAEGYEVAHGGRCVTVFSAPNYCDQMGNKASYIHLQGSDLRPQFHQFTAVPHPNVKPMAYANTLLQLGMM
PP1 inh confirm – PP1 phosphatase inhibitors, confirmation, biochemical, fluorescence, OMFP substrate, triplicate. shares compounds with PP1 counter. purified PP1alpha. inhibition, % at 6.7 µM. 52% of 1,900 active;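 active means mean PP1 inhibition above a set limit taken from the earlier primary screen, cut at about 15% in these data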
PP5 counter – PP5 phosphatase inhibition by PP1 hits, confirmation, counter-screen for PP1 inhibitor project, biochemical, fluorescence, triplicate | purified PP5c, OMFP fluorescence | shares compounds with PP1 counter | 4% of 1,900 active | inhibition, % at 6.7 µM;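 active means mean PP5 inhibition over triplicate wells above about 9.5% taken from the earlier PP1 screen, limit read from the data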
Numbers without * were called inactive. In the library only some 1.7% were active in any assay of this set; here they are far more common.

How did COc1ccc2c(Cl)c(C(=O)NCCCn3ccnc3)sc2c1Cl do in these assays?
PP1 counter: 18.4*; core dimer inh: 3.8; EBNA-1 inh: 8.2; ZTA DNA inh: 3.0; PP5 primary: -3.0; PP1 inh confirm: 2.6; PP5 counter: -4.0

What do the screens show for `CCOc1ccc(OCc2cccc(C(=O)Nc3ccc(CN4CCCCC4)cc3)c2)cc1`?
PP1 counter: 1.4; core dimer inh: -9.0; EBNA-1 inh: 4.5; ZTA DNA inh: -7.7; PP5 primary: -0.7

Results for O=C(CCn1c(=O)oc2ccccc21)Nc1ccc2c(c1)OCCO2 ?
PP1 counter: 2.9; core dimer inh: 12.8; EBNA-1 inh: 5.9; ZTA DNA inh: -3.6; PP5 primary: -1.1

What do the screens show for `CCOC(=O)N1CCN(Cc2nc(N)nc(Nc3ccc(Oc4ccccc4)cc3)n2)CC1`?
PP1 counter: 22.6*; core dimer inh: 5.8; EBNA-1 inh: -9.8; ZTA DNA inh: -5.5; PP5 primary: 2.2; PP1 inh confirm: 3.5; PP5 counter: -0.9

How did Cc1ccccc1NC(=O)C(=O)NNC(=O)COc1ccc2ccccc2c1 do in these assays?
PP1 counter: 18.2*; core dimer inh: -3.0; EBNA-1 inh: 2.4; ZTA DNA inh: -8.7; PP5 primary: 0.2; PP1 inh confirm: 14.5; PP5 counter: -6.1

How did COc1cccc(C(=O)Nc2cccc(-c3ccc4nncn4n3)c2)c1OC do in these assays?
PP1 counter: -0.7; core dimer inh: 6.0; EBNA-1 inh: -8.5; ZTA DNA inh: 5.7; PP5 primary: 1.1

Results for Cc1c(CCOC(=O)C23CC4CC(CC(C4)C2)C3)sc[n+]1Cc1ccccc1 ?
PP1 counter: -0.9; core dimer inh: -6.6; EBNA-1 inh: -2.3; ZTA DNA inh: -1.2; PP5 primary: 2.0

Results for O=C(COC(=O)c1cnc(Cl)c(Cl)c1)Nc1ccc(S(=O)(=O)N2CCCC2)cc1 ?
PP1 counter: 1.6; core dimer inh: -2.6; EBNA-1 inh: 10.4; ZTA DNA inh: -17.9; PP5 primary: 4.8

What do the screens show for `CN(CCC1CCCCO1)C(=O)CCc1nnc(C2CCCCC2)o1` (stereo not given)?
PP1 counter: -3.1; core dimer inh: -2.9; EBNA-1 inh: -0.4; ZTA DNA inh: -10.7; PP5 primary: 1.0

What do the screens show for `CCCNC(=O)Cn1cnc2sc(C(=O)NCCCN3CCOCC3)c(C)c2c1=O`?
PP1 counter: -1.2; core dimer inh: -3.2; EBNA-1 inh: -9.8; ZTA DNA inh: -5.4; PP5 primary: -0.4

What do the screens show for `CCN(CC)C(=O)CSc1nnc(CSc2ncccn2)n1C`?
PP1 counter: -0.2; core dimer inh: -4.4; EBNA-1 inh: 5.3; ZTA DNA inh: -1.7; PP5 primary: 2.4

What do the screens show for `Cc1ccc(CNC(=O)c2ccc(N3CCC4(CC3)CC(c3cccc(Br)c3)=NO4)c(NC(=O)c3c(Cl)cccc3Cl)c2)cc1`?
PP1 counter: 21.3*; core dimer inh: 28.4; EBNA-1 inh: 19.6; ZTA DNA inh: 1.3; PP5 primary: -0.5; PP1 inh confirm: 13.6; PP5 counter: -1.7

Results for COc1ccc(-n2c(CNc3ccc(C)cc3)nnc2SCC(=O)Nc2nc(-c3ccccc3)cs2)cc1 ?
PP1 counter: 6.3; core dimer inh: 9.9; EBNA-1 inh: 5.4; ZTA DNA inh: 16.0; PP5 primary: 0.1

How did Cc1cc(-c2csc(NC(=O)c3ccc(=O)[nH]c3)n2)c(C)n1Cc1ccccc1 do in these assays?
PP1 counter: 27.5*; core dimer inh: 55.0*; EBNA-1 inh: -4.5; ZTA DNA inh: 7.3; PP5 primary: -0.7; PP1 inh confirm: 14.3; PP5 counter: -1.7

Results for CCCCCN(C(=O)CCC(=O)OCC(=O)c1ccc(C(C)CC)cc1)c1c(N)n(CCCC)c(=O)[nH]c1=O (stereo not given) ?
PP1 counter: 29.1*; core dimer inh: -0.6; EBNA-1 inh: -7.3; ZTA DNA inh: -10.3; PP5 primary: 0.0; PP1 inh confirm: 0.3; PP5 counter: 0.7

Results for O=C(Nc1nc(-c2ccc(-c3ccccc3)cc2)cs1)C1=COCCO1 ?
PP1 counter: 20.8*; core dimer inh: -7.0; EBNA-1 inh: 8.3; ZTA DNA inh: -9.0; PP5 primary: 0.8; PP1 inh confirm: 34.1*; PP5 counter: -3.5

What do the screens show for `CCn1c(CC(=O)Nc2ccc(C)cc2)nnc1SCC(=O)N1CCOCC1`?
PP1 counter: 26.4*; core dimer inh: -27.2; EBNA-1 inh: -0.2; ZTA DNA inh: -8.6; PP5 primary: 1.0; PP1 inh confirm: 0.8; PP5 counter: 0.1

What do the screens show for `Cc1nc(N2CCC(C)CC2)c2oc3ccccc3c2n1`?
PP1 counter: -1.5; core dimer inh: -1.0; EBNA-1 inh: -1.9; ZTA DNA inh: -1.7; PP5 primary: 5.8

What do the screens show for `Cc1nc(NCCc2ccc(O)cc2)c2nnn(Cc3ccccc3)c2n1`?
PP1 counter: -1.6; core dimer inh: -5.8; EBNA-1 inh: -1.8; ZTA DNA inh: 3.2; PP5 primary: 2.6

What do the screens show for `C/C=C\C=C/C(=O)Nc1cccc(C2=NOC3(C2)C[C@@H](C(N)=O)N(C(=O)/C=C/C=C\C)C3)c1` (stereo not given in full)?
PP1 counter: 30.9*; core dimer inh: 39.3; EBNA-1 inh: 1.1; ZTA DNA inh: 4.4; PP5 primary: 4.0; PP1 inh confirm: 14.2; PP5 counter: -1.1

How did O=C(NCCO)c1ccc(Oc2ccc(C(F)(F)F)cc2[N+](=O)[O-])cc1 do in these assays?
PP1 counter: -1.4; core dimer inh: -9.8; EBNA-1 inh: 3.0; ZTA DNA inh: 6.3; PP5 primary: 1.7

What do the screens show for `N/C(=N\N=C/c1ccc(Br)cc1)N/N=C\c1ccc(Br)cc1`?
PP1 counter: 14.3; core dimer inh: 2.7; EBNA-1 inh: -5.3; ZTA DNA inh: 24.1; PP5 primary: 3.4

Results for CC(C(=O)Nc1ccc2c(c1)OCO2)n1cnc2c1c(=O)n(C)c(=O)n2C (stereo not given) ?
PP1 counter: 0.3; ZTA DNA inh: -23.1; PP5 primary: -2.6

How did COc1ccc(NC(=O)CSc2nc3c(c(=O)n2C)SCC3)cc1OC do in these assays?
PP1 counter: -2.0; core dimer inh: -3.8; EBNA-1 inh: -1.9; ZTA DNA inh: 8.5; PP5 primary: 4.2

How did O=C1Nc2cc(C(=O)N3CCN(c4ccccc4F)CC3)ccc2NC1CSCc1ccccc1F (stereo not given) do in these assays?
PP1 counter: 18.5*; core dimer inh: 35.9; EBNA-1 inh: -5.8; ZTA DNA inh: 3.7; PP5 primary: 1.3; PP1 inh confirm: 32.5*; PP5 counter: 1.0

How did CCC(CC)CN1C(N(C)C)=NC[C@@H]1CC(C)C do in these assays?
PP1 counter: 1.5; core dimer inh: -7.0; EBNA-1 inh: 3.0; ZTA DNA inh: -2.5; PP5 primary: 3.0

Assay outcomes deposited in PubChem by The Scripps Research Institute Molecular Screening Center.
